Source: ChEMBL document CHEMBL4610013, “Heteroarylamide smoothened inhibitors: Discovery of N-[2,4-dimethyl-5-(1-methylimidazol-4-yl)phenyl]-4-(2-pyridylmethoxy)benzamide (AZD8542) and N-[5-(1H-imidazol-2-yl)-2,4-dimethyl-phenyl]-4-(2- pyridylmethoxy)benzamide (AZD7254)” (Bioorg Med Chem, 2020)

Tests used:
[1] = Metabolic stability in rat hepatocytes assessed as intrinsic clearance measured per million cells; type: ADME, cell-based, Hepatocyte; details: read-out: CLH
[2] = Lipophilicity, logD of compound; type: physicochemical; details: octanol/water
[3] = Drug level in mouse plasma at 40 mg/kg, po administered as single dose measured after 1 hr; type: ADME, organism-based
How it was run: (§1)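 Plasma was taken from Colo205 tumour-bearing female nude mice sacrificed 1 or 8 h after a single 40 mg/kg oral dose. Drug concentrations were measured in µM.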

[4] = Drug level in mouse plasma at 40 mg/kg, po administered as single dose measured after 8 hrs; type: ADME, organism-based; how it was run: as §1
[5] = Metabolic stability in rat liver microsomes assessed as intrinsic clearance; type: ADME, Microsome; details: read-out: CLH
[6] = Metabolic stability in human liver microsomes assessed as intrinsic clearance; type: ADME, Microsome; details: read-out: CLH
[7] = Half life in mouse; type: ADME, organism-based; details: in vivo
[8] = Metabolic stability in human hepatocytes assessed as intrinsic clearance measured per million cells; type: ADME, cell-based, Hepatocyte; details: read-out: CLH
[9] = Metabolic stability in dog hepatocytes assessed as intrinsic clearance measured per million cells; type: ADME, cell-based, Canis lupus familiaris, Hepatocyte; details: read-out: CLH
[10] = Volume of distribution at steady state in guinea pig; type: ADME, Cavia porcellus; details: in vivo, read-out: Vdss
[11] = Clearance in dog; type: ADME, Canis lupus familiaris; details: in vivo
[12] = Volume of distribution at steady state in dog; type: ADME, Canis lupus familiaris; details: in vivo, read-out: Vdss
[13] = Half life in rat; type: ADME; details: in vivo
[14] = Half life in guinea pig; type: ADME, Cavia porcellus; details: in vivo
[15] = Half life in dog; type: ADME, Canis lupus familiaris; details: in vivo
[16] = Clearance in mouse; type: ADME, organism-based; details: in vivo
[17] = Metabolic stability in mouse hepatocytes assessed as intrinsic clearance measured per million cells; type: ADME, cell-based, Hepatocyte; details: read-out: CLH
[18] = Oral bioavailability in mouse; type: ADME, organism-based; details: in vivo
[19] = Volume of distribution at steady state in rat; type: ADME; details: in vivo, read-out: Vdss
[20] = Oral bioavailability in rat; type: ADME, organism-based; details: in vivo
[21] = Clearance in guinea pig; type: ADME, Cavia porcellus; details: in vivo
[22] = Clearance in rat; type: ADME; details: in vivo
[23] = Oral bioavailability in dog; type: ADME, organism-based, Canis lupus familiaris; details: in vivo
[24] = Volume of distribution at steady state in mouse; type: ADME, organism-based; details: in vivo, read-out: Vdss
MDR1 = experiment: Apparent permeability in LLC-PK1 cells expressing MDR1; type: ADME, cell-based, Sus scrofa; details: pig
How it was run: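 The cells were MDR1-LLC PK1, a line engineered to express the P-gp efflux pump. Permeability was taken as apical-to-basolateral Papp (10⁻⁶ cm/s), and the efflux ratio was also derived.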

Row | SMILES | logD [2] | concentration at 1 h [3] [µM] | concentration at 8 h [4] [µM] | microsomal CLint [5] [µL/min/mg] | microsomal CLint [6] [µL/min/mg] | other results
1 | Cc1cc(F)c(-c2ncc[nH]2)cc1NC(=O)c1ccc(OCc2ccccn2)cc1 | 3 | 58 | 20 |  |  | hepatocyte CLint [1]: 14 µL/min/1e6 cells
2 | Cc1ccc(-c2[nH]cnc2C)cc1NC(=O)c1ccc(OCc2ccccn2)cc1 | 2.9 |  |  |  |  | 
3 | Cc1cc(C)c(-c2c[nH]nc2C)cc1NC(=O)c1ccc(OCc2ccccn2)cc1 | > 3 | 5.5 | 0.23 | 55 | 20 | 
4 | Cc1ccc(-c2ncc[nH]2)c(C)c1NC(=O)c1ccc(OCc2ccccn2)cc1 | 2.8 | 3.3 | 0.14 |  |  | 
5 | Cc1cc(Cl)c(-c2ncc[nH]2)cc1NC(=O)c1ccc(OCc2ccccn2)cc1 | > 3 |  |  |  |  | 
6 | Cc1ccc(-c2nccn2C)cc1NC(=O)c1ccc(OCc2ccccn2)cc1 | 2.8 |  |  |  |  | 
7 | Cc1ccc(-c2cn(C)c(C)n2)cc1NC(=O)c1ccc(OCc2ccccn2)cc1 | 2.7 |  |  |  |  | 
8 | Cc1ccc(-c2cn(C)cn2)cc1NC(=O)c1ccc(OCc2ccccn2)cc1 | 2.5 | 63 | 16 |  |  | 
9 | Cc1cc(C)c(-c2cccc(N)n2)cc1NC(=O)c1ccc(OCc2ccccn2)cc1 | > 3 |  |  | 155 | 88 | 
10 | Cc1cc(Cl)c(-c2nccn2C)cc1NC(=O)c1ccc(OCc2ccccn2)cc1 | 3.2 |  |  |  |  | 
11 | Cc1cc(C)c(-c2ccc(N)nn2)cc1NC(=O)c1ccc(OCc2ccccn2)cc1 | 2.6 | 33 | 2.7 | 8 | < 4 | 
12 | Cc1cc(C)c(-c2cccnc2)cc1NC(=O)c1ccc(OCc2ccccn2)cc1 | > 3 |  |  | 78 | 62 | 
13 | Cc1cc(Cl)c(-c2cn(C)c(C)n2)cc1NC(=O)c1ccc(OCc2ccccn2)cc1 | 3.3 |  |  |  |  | 
14 | Cc1cc(C)c(-c2ccc(N)cn2)cc1NC(=O)c1ccc(OCc2ccccn2)cc1 | 3.2 |  |  | 32 | 9 | 
15 | Cc1cc(C)c(-c2c(C)nn(C)c2C)cc1NC(=O)c1ccc(OCc2ccccn2)cc1 | > 3 |  |  | 271 | 122 | 
16 | Cc1nc(-c2ccc(C)c(NC(=O)c3ccc(OCc4ccccn4)cc3)c2)c[nH]1 | 3 |  |  |  |  | 
17 | Cc1cc(C)c(-c2cn(C)cn2)cc1NC(=O)c1ccc(OCc2ccccn2)cc1 | 3 | 94 | 16 |  |  | hepatocyte CLint [1]: 19 µL/min/1e6 cells; half-life [7]: 0.8 h; hepatocyte CLint [8]: 6 µL/min/1e6 cells; hepatocyte CLint [9]: 10 µL/min/1e6 cells; Vd [10]: 0.5 L/kg; clearance [11]: 4.7 mL/min/kg; Vd [12]: 0.5 L/kg; half-life [13]: 2.4 h; half-life [14]: 4.2 h; half-life [15]: 1.4 h; clearance [16]: 6.1 mL/min/kg; hepatocyte CLint [17]: < 1 µL/min/1e6 cells; bioavailability [18]: 70%; Vd [19]: 0.2 L/kg; bioavailability [20]: 90%; clearance [21]: 1.6 mL/min/kg; clearance [22]: 1.7 mL/min/kg; bioavailability [23]: 32%; Vd [24]: 0.4 L/kg; Papp (MDR1): 16.5 ×10⁻⁶ cm/s
18 | Cc1ccc(-c2c[nH]cn2)cc1NC(=O)c1ccc(OCc2ccccn2)cc1 | 2.8 |  |  |  |  | 
19 | Cc1cc(C)c(-c2ccccn2)cc1NC(=O)c1ccc(OCc2ccccn2)cc1 | > 3 |  |  | 296 | 209 | 
20 | Cc1ccc(-c2ncc[nH]2)cc1NC(=O)c1ccc(OCc2ccccn2)cc1 | 3 |  | 7.5 |  |  | 
21 | Cc1ccc(-c2cnc(C)n2C)cc1NC(=O)c1ccc(OCc2ccccn2)cc1 | 2.8 | 1.8 | 0.08 |  |  | 
22 | Cc1csc(-c2cc(NC(=O)c3ccc(OCc4ccccn4)cc3)c(C)cc2C)n1 | > 3 |  |  | 147 | 513 | 
23 | Cc1cc(C)c(-c2nc3ccccc3[nH]2)cc1NC(=O)c1ccc(OCc2ccccn2)cc1 | > 3.5 |  |  | 21 | 30 | 
24 | Cc1cc(C)c(-c2ncc[nH]2)cc1NC(=O)c1ccc(OCc2ccccn2)cc1 | 3.1 | 22.3 | 1.9 |  |  | hepatocyte CLint [1]: 18 µL/min/1e6 cells; half-life [7]: 0.7 h; hepatocyte CLint [8]: 9 µL/min/1e6 cells; hepatocyte CLint [9]: 1.4 µL/min/1e6 cells; Vd [10]: 1.8 L/kg; clearance [11]: 4 mL/min/kg; Vd [12]: 0.9 L/kg; half-life [13]: 1.1 h; half-life [14]: 1.5 h; half-life [15]: 3.3 h; clearance [16]: 31 mL/min/kg; hepatocyte CLint [17]: 6.6 µL/min/1e6 cells; bioavailability [18]: 75%; Vd [19]: 1.2 L/kg; bioavailability [20]: 100%; clearance [21]: 18 mL/min/kg; clearance [22]: 24 mL/min/kg; bioavailability [23]: 100%; Vd [24]: 1.6 L/kg; Papp (MDR1): 7.5 ×10⁻⁶ cm/s
25 | Cc1cc(C)c(-c2cnc(C)n2C)cc1NC(=O)c1ccc(OCc2ccccn2)cc1 | 2.8 | 2.9 | 0.28 |  |  | hepatocyte CLint [1]: 32 µL/min/1e6 cells; hepatocyte CLint [8]: 12 µL/min/1e6 cells
26 | CS(=O)(=O)c1ccc(C(=O)Nc2ccc(Cl)c(-c3ccccn3)c2)c(Cl)c1 [VISMODEGIB] | 2.8 | 10.3 | 18.8 |  |  | hepatocyte CLint [1]: 16 µL/min/1e6 cells; half-life [7]: 1 h; hepatocyte CLint [8]: < 1 µL/min/1e6 cells; half-life [13]: 1.9 h; clearance [16]: 5.6 mL/min/kg; bioavailability [18]: 33%; bioavailability [20]: 49%; clearance [22]: 2 mL/min/kg
27 | Cc1cc(Cl)c(-c2cn(C)cn2)cc1NC(=O)c1ccc(OCc2ccccn2)cc1 | 3.1 |  |  |  |  | 
